Results from ChEMBL document CHEMBL1144112, “New bromopyrrole alkaloids from the Indopacific sponge Agelas nakamurai” (1999).

Tests used:
Format in all cases: functional
[1] = test system: Bacillus subtilis; experiment: Antibacterial activity against Bacillus subtilis subsp. subtilis str. 168 at 0.2 umol/disk after 24 hrs by agar plate diffusion assay
In short: (§1)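 Paper disks 5 mm across loaded with 0.2 µmol of each isolated compound, placed on agar plates seeded with the test bacterium (B. subtilis 168, S. aureus ATCC 25923, E. coli ATCC 25922 or E. coli HB 101). Read-out is the diameter of the inhibition zone in mm.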

[2] = test system: Escherichia coli; experiment: Antibacterial activity against Escherichia coli ATCC 25922 at 0.2 umol/disk after 24 hrs by agar plate diffusion assay; in short: as §1
[3] = test system: Staphylococcus aureus; experiment: Antibacterial activity against Staphylococcus aureus ATCC 25923 at 0.2 umol/disk after 24 hrs by agar plate diffusion assay; in short: as §1
[4] = test system: Escherichia coli; experiment: Antibacterial activity against Escherichia coli HB101 at 0.2 umol/disk after 24 hrs by agar plate diffusion assay; in short: as §1

Row | Compound | inhibition zone (IZ) [1] | inhibition zone (IZ) [2] | inhibition zone (IZ) [3] | inhibition zone (IZ) [4]
1 | Nc1nc([C@@H]2c3[nH]c(N)nc3C[C@H](CNC(=O)c3cc(Br)c[nH]3)[C@H]2CNC(=O)c2cc(Br)c[nH]2)c[nH]1.O=C(O)C(F)(F)F.O=C(O)C(F)(F)F [AGELIFERIN] | 14 mm | 8 mm | 11 mm | 11 mm
2 | Cl.Cl.Nc1ncc([C@H]2[C@H](CNC(=O)c3ccc[nH]3)[C@@H](CNC(=O)c3ccc[nH]3)[C@@H]2c2cnc(N)[nH]2)[nH]1 [DEBROMOSCEPTRIN] | 10 mm |  |  | 
3 | COC(=O)[C@H]1[C@H](CNC(=O)c2cc(Br)c[nH]2)[C@@H](CNC(=O)c2cc(Br)c[nH]2)[C@@H]1c1c[nH]c(N)n1.O=C(O)C(F)(F)F [NAKAMURIC ACID METHYL ESTER] | 9 mm |  |  | 
4 | Nc1nc([C@H]2[C@H](CNC(=O)c3cc(Br)c[nH]3)[C@@H](CNC(=O)c3cc(Br)c[nH]3)[C@@H]2C(=O)O)c[nH]1.O=C(O)C(F)(F)F [NAKAMURIC ACID] | 9 mm |  |  | 
5 | Nc1nc([C@H]2[C@H](CNC(=O)c3cc(Br)c[nH]3)[C@@H](CNC(=O)c3cc(Br)c[nH]3)[C@@H]2c2c[nH]c(N)n2)c[nH]1.O=C(O)C(F)(F)F.O=C(O)C(F)(F)F [SCEPTRIN (TFA SALT)] | 16 mm | 9 mm | 16 mm | 13 mm
